Active and inactive are the calls of the source. No cut-off for these calls is given here.
Tests used:
MCF7 [1] = test: Cell cycle arrest in BrdU pulse-labelled human MCF7 cells assessed as accumulation at subG1 phase at 8 to 250 nM after 24 hrs by propidium iodide staining based flow cytometry; assay type: functional
[2] = biological target: Serine/threonine-protein kinase 3 (Homo sapiens) (UniProt Q13188); test: Inhibition of recombinant MST2 (unknown origin) assessed as residual activity at 1 uM relative to control
HCT-116 [3] = test: Induction of apoptosis in human HCT116 cells assessed as caspase7 activation using Ac-DEVD-AMC as substrate preincubated for 24 hrs followed by substrate addition measured after 3 hrs by fluorescence assay; assay type: functional, cell-based
[4] = biological target: Tyrosine-protein kinase Lck (Homo sapiens) (UniProt P06239); test: Inhibition of recombinant LCK (unknown origin) assessed as residual activity at 1 uM relative to control
Sequence of Tyrosine-protein kinase Lck (Homo sapiens) (P06239 2-509 limits assumed): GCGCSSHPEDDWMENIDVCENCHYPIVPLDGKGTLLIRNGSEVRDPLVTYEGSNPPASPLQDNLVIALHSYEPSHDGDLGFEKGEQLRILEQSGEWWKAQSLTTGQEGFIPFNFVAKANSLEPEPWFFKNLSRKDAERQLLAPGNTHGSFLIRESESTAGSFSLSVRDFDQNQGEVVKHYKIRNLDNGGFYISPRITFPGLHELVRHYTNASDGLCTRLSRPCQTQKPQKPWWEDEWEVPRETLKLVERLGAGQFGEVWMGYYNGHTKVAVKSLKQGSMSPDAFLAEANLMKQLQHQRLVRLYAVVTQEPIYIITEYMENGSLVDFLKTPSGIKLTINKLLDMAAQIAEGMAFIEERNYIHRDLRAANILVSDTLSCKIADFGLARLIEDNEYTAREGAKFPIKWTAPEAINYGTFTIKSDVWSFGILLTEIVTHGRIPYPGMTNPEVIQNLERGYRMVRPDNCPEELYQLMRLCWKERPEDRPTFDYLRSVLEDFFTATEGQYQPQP

MCF7 [5] = test: Cytotoxicity against human MCF7 cells assessed as reduction in cell viability after 72 hrs by calcein AM staining based fluorescence assay; assay type: functional
Method in brief: (§1)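 Cells were grown in DMEM with 10% FBS, penicillin and streptomycin at 37 °C in 5% CO2. Three doses were tested in triplicate for 72 h.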

G-361 = test: Induction of apoptosis in human G361 cells assessed as caspase3 activation using Ac-DEVD-AMC as substrate at IC50 preincubated for 24 hrs followed by substrate addition measured after 3 hrs by fluorescence assay; assay type: functional, cell-based
[6] = biological target: Myosin light chain kinase, smooth muscle (Homo sapiens) (UniProt Q15746); test: Inhibition of recombinant smMLCK (unknown origin) assessed as residual activity at 1 uM relative to control
[7] = biological target: Tyrosine-protein kinase JAK2 (Homo sapiens) (UniProt O60674); test: Inhibition of recombinant JAK2 (unknown origin) assessed as residual activity at 1 uM relative to control
[8] = biological target: AMP-activated protein kinase, AMPK (Homo sapiens) (UniProt P54646+O43741+P54619+Q9UGJ0+Q9Y478+Q13131+Q9UGI9); test: Inhibition of recombinant human AMPK assessed as residual activity at 1 uM relative to control; assay type: protein-complex assay
[9] = biological target: Tyrosine-protein kinase SYK (Homo sapiens) (UniProt P43405); test: Inhibition of recombinant SYK (unknown origin) assessed as residual activity at 1 uM relative to control
HCT-116 [10] = test: Induction of apoptosis in human HCT116 cells assessed as caspase3 activation using Ac-DEVD-AMC as substrate preincubated for 24 hrs followed by substrate addition measured after 3 hrs by fluorescence assay; assay type: functional, cell-based
[11] = biological target: Interleukin-1 receptor-associated kinase 4 (Homo sapiens) (UniProt Q9NWZ3); test: Inhibition of recombinant IRAK4 (unknown origin) assessed as residual activity at 1 uM relative to control
K562 = test: Cytotoxicity against human K562 cells assessed as reduction in cell viability after 72 hrs by calcein AM staining based fluorescence assay; assay type: functional; conditions: K562, 72 h; method in brief: as §1
[12] = biological target: Glycogen synthase kinase-3 beta (Homo sapiens) (UniProt P49841); test: Inhibition of recombinant GSK3beta (unknown origin) assessed as residual activity at 1 uM relative to control
Sequence of Glycogen synthase kinase-3 beta (Homo sapiens) (P49841 whole entry, looked up): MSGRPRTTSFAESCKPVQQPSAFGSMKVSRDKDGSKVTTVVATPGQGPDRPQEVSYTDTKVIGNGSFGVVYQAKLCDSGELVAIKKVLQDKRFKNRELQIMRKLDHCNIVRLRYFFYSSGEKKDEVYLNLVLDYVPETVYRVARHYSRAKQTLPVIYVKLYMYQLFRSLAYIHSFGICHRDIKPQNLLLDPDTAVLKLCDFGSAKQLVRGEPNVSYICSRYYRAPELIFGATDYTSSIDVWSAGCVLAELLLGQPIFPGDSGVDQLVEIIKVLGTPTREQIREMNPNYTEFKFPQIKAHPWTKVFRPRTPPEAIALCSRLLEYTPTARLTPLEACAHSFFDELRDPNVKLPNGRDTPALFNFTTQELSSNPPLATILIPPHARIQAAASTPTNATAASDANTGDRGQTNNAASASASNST

[13] = Cell cycle arrest in BrdU pulse-labelled human HCT116 cells assessed as decrease in cells at S phase at 125 to 500 nM after 24 hrs by propidium iodide staining based flow cytometry; assay type: functional; conditions: HCT-116
[14] = biological target: MAP/microtubule affinity-regulating kinase 3 (Homo sapiens) (UniProt P27448); test: Inhibition of recombinant MARK3 (unknown origin) assessed as residual activity at 1 uM relative to control
[15] = biological target: Serine/threonine-protein kinase TBK1 (Homo sapiens) (UniProt Q9UHD2); test: Inhibition of recombinant TBK1 (unknown origin) assessed as residual activity at 1 uM relative to control
Sequence of Serine/threonine-protein kinase TBK1 (Homo sapiens) (Q9UHD2 whole entry): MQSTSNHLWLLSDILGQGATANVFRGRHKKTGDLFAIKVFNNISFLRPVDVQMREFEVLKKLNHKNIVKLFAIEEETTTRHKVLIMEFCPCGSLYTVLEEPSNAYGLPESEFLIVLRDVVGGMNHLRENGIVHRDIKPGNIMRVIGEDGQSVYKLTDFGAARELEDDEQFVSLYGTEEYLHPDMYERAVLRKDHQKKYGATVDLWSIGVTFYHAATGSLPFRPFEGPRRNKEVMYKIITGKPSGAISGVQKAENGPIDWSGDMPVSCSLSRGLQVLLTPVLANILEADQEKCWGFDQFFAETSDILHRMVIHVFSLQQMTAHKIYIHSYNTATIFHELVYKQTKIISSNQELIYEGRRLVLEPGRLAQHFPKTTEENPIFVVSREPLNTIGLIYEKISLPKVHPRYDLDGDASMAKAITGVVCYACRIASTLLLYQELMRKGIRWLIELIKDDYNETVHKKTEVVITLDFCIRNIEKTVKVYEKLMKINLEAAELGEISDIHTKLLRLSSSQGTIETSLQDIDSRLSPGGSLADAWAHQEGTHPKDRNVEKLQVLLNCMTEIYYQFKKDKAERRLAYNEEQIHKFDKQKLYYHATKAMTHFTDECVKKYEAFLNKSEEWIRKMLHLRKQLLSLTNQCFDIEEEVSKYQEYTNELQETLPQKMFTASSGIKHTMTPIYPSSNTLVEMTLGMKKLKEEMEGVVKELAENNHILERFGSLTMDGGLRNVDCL

[16] = biological target: Protein kinase C alpha type (Homo sapiens) (UniProt P17252); test: Inhibition of recombinant PKCalpha (unknown origin) assessed as residual activity at 1 uM relative to control
[17] = biological target: Cyclin-dependent kinase 2 (Homo sapiens) (UniProt P24941); test: Inhibition of CDK2 in human G361 cells assessed as reduction in phosphorylation of RNA polymerase 2 at C-terminus at 1 uM incubated for 0.5 to 24 hrs by immunoblotting analysis; assay type: cell-based; conditions: G-361
Method in brief: (§2)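 Treated G361 cells were lysed in Laemmli buffer, run on SDS-PAGE and blotted to nitrocellulose. Blots were probed overnight with antibodies to RNA polymerase II phosphorylated at S5 and S2, and to total RNA polymerase II (ARNA-3). Peroxidase secondaries were then applied and signal was detected by ECL with a CCD camera.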

[18] = biological target: Cyclin-dependent kinase 7 (Homo sapiens, UniProt P50613); test: Inhibition of CDK7 (unknown origin)
Sequence of Cyclin-dependent kinase 7 (P50613 whole entry): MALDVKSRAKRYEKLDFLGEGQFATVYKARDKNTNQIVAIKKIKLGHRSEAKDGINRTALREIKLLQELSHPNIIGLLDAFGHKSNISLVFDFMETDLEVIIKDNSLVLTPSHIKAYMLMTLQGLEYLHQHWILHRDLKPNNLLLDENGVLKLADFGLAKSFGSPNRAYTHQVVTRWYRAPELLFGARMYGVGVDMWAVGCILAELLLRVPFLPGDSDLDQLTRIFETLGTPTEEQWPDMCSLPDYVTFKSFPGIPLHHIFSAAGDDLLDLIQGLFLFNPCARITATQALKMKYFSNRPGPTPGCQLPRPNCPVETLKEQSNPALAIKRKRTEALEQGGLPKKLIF

[19] = biological target: Ribosomal protein S6 kinase beta-1 (Homo sapiens) (UniProt P23443); test: Inhibition of recombinant S6K1 (unknown origin) assessed as residual activity at 1 uM relative to control
[20] = biological target: Dual specificity protein kinase TTK (Homo sapiens) (UniProt P33981); test: Inhibition of recombinant TTK (unknown origin) assessed as residual activity at 1 uM relative to control
[21] = Cell cycle arrest in BrdU pulse-labelled human HCT116 cells assessed as accumulation at late G2/M phase at 125 to 500 nM after 24 hrs by propidium iodide staining based flow cytometry; assay type: functional; conditions: HCT-116
[22] = biological target: Mitogen-activated protein kinase 14 (Homo sapiens) (UniProt Q16539); test: Inhibition of recombinant p38alpha MAP kinase (unknown origin) assessed as residual activity at 1 uM relative to control
Sequence of Mitogen-activated protein kinase 14 (Homo sapiens) (Q16539 whole entry): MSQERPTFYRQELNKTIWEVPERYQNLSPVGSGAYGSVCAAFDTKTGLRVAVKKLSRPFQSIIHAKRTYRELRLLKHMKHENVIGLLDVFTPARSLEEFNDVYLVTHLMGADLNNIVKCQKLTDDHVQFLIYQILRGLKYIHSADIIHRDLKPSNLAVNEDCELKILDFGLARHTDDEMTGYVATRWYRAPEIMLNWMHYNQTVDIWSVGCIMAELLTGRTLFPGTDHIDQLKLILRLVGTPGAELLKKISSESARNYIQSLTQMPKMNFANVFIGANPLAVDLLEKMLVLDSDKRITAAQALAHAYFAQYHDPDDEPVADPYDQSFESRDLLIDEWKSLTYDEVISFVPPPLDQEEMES

[23] = biological target: Serine/threonine-protein kinase Sgk1 (Homo sapiens) (UniProt O00141); test: Inhibition of recombinant SGK1 (unknown origin) assessed as residual activity at 1 uM relative to control
[24] = biological target: Serine/threonine-protein kinase D1 (Homo sapiens) (UniProt Q15139); test: Inhibition of recombinant PKD1 (unknown origin) assessed as residual activity at 1 uM relative to control
Sequence of Serine/threonine-protein kinase D1 (Homo sapiens) (Q15139 whole entry): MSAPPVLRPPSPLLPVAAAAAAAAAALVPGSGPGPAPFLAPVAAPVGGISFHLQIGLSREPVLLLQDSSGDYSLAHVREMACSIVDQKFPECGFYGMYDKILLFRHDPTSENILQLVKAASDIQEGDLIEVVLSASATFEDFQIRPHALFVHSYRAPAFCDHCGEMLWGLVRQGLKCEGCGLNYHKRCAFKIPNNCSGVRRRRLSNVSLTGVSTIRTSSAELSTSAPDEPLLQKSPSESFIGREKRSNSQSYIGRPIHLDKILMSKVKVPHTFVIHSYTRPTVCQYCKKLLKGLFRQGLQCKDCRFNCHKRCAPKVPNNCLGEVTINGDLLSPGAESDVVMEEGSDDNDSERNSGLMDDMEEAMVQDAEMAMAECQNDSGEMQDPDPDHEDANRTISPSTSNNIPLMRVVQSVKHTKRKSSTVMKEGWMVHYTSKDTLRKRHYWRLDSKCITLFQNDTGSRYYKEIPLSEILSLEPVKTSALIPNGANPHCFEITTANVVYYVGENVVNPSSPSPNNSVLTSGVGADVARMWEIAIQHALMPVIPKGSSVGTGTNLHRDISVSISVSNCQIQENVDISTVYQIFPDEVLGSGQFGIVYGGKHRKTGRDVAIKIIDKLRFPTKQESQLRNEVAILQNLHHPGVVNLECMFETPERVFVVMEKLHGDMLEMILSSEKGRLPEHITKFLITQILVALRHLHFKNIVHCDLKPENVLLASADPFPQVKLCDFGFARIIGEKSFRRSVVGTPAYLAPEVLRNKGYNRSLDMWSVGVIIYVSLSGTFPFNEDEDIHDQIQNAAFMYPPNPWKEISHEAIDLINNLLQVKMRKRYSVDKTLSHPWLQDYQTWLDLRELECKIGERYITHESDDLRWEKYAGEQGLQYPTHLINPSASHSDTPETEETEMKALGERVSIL

[25] = biological target: Cyclin-dependent kinase 2 (Homo sapiens) (UniProt P24941); test: Inhibition of CDK2 in human G361 cells assessed as reduction in phosphorylation of RNA polymerase 2 at C-terminus at 0.1 to 1 uM incubated for 24 hrs by immunoblotting analysis; assay type: cell-based; conditions: G-361; method in brief: as §2
[26] = biological target: Dual specificity mitogen-activated protein kinase kinase 1 (Homo sapiens) (UniProt Q02750); test: Inhibition of recombinant MKK1 (unknown origin) assessed as residual activity at 1 uM relative to control
Sequence of Dual specificity mitogen-activated protein kinase kinase 1 (Homo sapiens) (Q02750 whole entry): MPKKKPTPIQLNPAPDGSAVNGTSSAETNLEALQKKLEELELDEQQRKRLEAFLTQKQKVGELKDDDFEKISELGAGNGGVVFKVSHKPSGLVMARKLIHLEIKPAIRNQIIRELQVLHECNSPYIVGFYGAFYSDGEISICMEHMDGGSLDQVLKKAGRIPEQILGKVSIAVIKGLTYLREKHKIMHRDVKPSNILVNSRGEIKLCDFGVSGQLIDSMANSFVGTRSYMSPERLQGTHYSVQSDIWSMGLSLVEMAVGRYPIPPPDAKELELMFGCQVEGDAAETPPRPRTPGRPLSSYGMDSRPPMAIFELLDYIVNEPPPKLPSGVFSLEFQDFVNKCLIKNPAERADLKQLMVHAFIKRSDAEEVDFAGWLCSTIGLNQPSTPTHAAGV

[27] = biological target: Proto-oncogene tyrosine-protein kinase Src (Homo sapiens) (UniProt P12931); test: Inhibition of recombinant SRC (unknown origin) assessed as residual activity at 1 uM relative to control
Sequence of Proto-oncogene tyrosine-protein kinase Src (Homo sapiens) (P12931 2-536 limits assumed): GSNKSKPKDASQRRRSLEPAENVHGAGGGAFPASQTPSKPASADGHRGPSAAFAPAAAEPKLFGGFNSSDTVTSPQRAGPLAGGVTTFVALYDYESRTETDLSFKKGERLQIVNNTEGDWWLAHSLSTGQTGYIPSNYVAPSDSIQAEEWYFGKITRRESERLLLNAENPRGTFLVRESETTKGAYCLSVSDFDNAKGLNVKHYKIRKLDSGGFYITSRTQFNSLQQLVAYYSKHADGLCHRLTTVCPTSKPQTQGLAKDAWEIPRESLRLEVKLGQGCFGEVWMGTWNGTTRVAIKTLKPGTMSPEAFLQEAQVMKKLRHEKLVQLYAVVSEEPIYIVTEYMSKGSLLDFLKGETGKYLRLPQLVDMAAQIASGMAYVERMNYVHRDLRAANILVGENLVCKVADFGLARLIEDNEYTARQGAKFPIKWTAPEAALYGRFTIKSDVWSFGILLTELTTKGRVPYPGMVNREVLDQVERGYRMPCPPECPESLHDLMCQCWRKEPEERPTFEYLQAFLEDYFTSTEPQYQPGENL

[28] = biological target: Serine/threonine-protein kinase PLK1 (Homo sapiens) (UniProt P53350); test: Inhibition of recombinant PLK1 (unknown origin) assessed as residual activity at 1 uM relative to control
[29] = biological target: SRSF protein kinase 1 (Homo sapiens) (UniProt Q96SB4); test: Inhibition of recombinant SRPK1 (unknown origin) assessed as residual activity at 1 uM relative to control

CC(O)CNc1nc(NCc2ccc(-c3ccccn3)cc2)c2[nH]nc(C(C)C)c2n1 (configuration not stated)
Activity (MCF7 [1]): Active | Activity [2]: > 100% | Activity (HCT-116 [3]): Dose-dependent effect | Activity [4]: > 100% | Activity (MCF7 [5]): Dose-dependent effect | IC50 (MCF7 [5]; MCF7, 72 h): 27 nM | Activity (G-361): Active | Activity [6]: 90% | Activity [7]: > 100% | Activity [8]: 68% | Activity [9]: > 100% | Activity (HCT-116 [10]): Dose-dependent effect | Activity [11]: > 100% | IC50 (K562): 57 nM | Activity [12]: > 100% | Activity [13]: Active | Activity [14]: > 100% | Activity [15]: 92% | Activity [16]: > 100% | inhibition [17]: Active | IC50 [18]: 2780 nM | Activity [19]: > 100% | Activity [20]: 79% | Activity [21]: Active | Activity [22]: > 100% | Activity [23]: > 100% | Activity [24]: > 100% | inhibition [25]: Active | Activity [26]: 87% | Activity [27]: 88% | Activity [28]: 97% | Activity [29]: 95%

Reference: ChEMBL document CHEMBL3774312, “5-Substituted 3-isopropyl-7-[4-(2-pyridyl)benzyl]amino-1(2)H-pyrazolo[4,3-d]pyrimidines with anti-proliferative activity as potent and selective inhibitors of cyclin-dependent kinases” (Eur J Med Chem, 2016)
